According to ChEMBL document CHEMBL1138292, “Discovery of a tetrazole-based growth hormone secretagogue: 4-(hydroxybutyl)carbamic acid 2-{5-[1-(2-amino-2-methylpropionylamino)-2- benzyloxyethyl]tetrazol-1-yl}ethyl ester (BMS-317180)” (J Med Chem, 2007):
Activity calls are given as the source filed them. No cut-off for these calls is given here.

What was measured:
[1] = target: Growth hormone secretagogue receptor type 1 (Homo sapiens, UniProt Q92847); assay: Intrinsic activity at human GHS receptor in H4 glioma cells assessed by measuring intracellular calcium concentration by FLIPR assay; format: functional, cell-based
Sequence of Growth hormone secretagogue receptor type 1 (Q92847 whole entry): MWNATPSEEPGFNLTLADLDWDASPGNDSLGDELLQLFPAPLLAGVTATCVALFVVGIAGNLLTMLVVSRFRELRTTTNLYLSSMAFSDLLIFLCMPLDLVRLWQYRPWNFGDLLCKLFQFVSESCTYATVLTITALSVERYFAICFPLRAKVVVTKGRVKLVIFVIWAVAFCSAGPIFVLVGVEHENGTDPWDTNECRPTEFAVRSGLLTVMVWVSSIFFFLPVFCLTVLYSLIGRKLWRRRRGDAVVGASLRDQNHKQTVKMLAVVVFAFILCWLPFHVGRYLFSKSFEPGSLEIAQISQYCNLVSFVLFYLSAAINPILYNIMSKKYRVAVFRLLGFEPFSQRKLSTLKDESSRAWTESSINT
In short: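 H4 glioma cells with endogenous human GHS receptor expression enhanced by RAGE activation. Agonist-stimulated intracellular calcium mobilization read with a calcium-sensitive fluorescent probe in FLIPR.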

[2] = Half life in Beagle dog at 10 umol/kg, po; format: ADME, organism-based, Canis lupus familiaris; settings: in vivo
In short: (§1)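 Fasted animals (rat, cynomolgus monkey, beagle dog) given single oral doses of 15, 10 and 10 µmol/kg respectively; intravenous reference dose 5 µmol/kg in all species. Oral bioavailability, half-life and plasma clearance derived from the plasma profiles.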

Macaca fascicularis [3] = assay: Bioavailability in monkey at 10 umol/kg, po; settings: cynomolgus monkey, in vivo
Cytochrome P450 1A2 = target: T1, Cytochrome P450 1A2 (Homo sapiens, UniProt P05177); assay: Inhibition of CYP1A2; format: ADME
T1 sequence (P05177 whole entry): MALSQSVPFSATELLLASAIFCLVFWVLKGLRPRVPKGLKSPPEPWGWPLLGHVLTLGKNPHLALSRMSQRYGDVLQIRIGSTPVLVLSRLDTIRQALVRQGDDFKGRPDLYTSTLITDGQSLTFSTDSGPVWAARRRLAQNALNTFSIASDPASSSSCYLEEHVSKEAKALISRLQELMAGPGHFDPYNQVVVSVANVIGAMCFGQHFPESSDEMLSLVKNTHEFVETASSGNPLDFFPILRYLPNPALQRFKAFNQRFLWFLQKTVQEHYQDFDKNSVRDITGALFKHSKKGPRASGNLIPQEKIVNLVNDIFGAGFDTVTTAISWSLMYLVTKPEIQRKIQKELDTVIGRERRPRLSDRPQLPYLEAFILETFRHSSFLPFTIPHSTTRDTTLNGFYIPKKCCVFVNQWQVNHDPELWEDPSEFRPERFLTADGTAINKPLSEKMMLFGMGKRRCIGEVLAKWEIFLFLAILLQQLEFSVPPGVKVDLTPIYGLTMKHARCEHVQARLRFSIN

Salmonella typhimurium [4] = assay: Mutagenic effect on Salmonella Typhimurium TA100 by Ames test; format: toxicity, organism-based; settings: salmonella enterica subsp. enterica serovar typhimurium
[5] = Bioavailability in Beagle dog at 10 umol/kg, po; format: ADME, organism-based, Canis lupus familiaris; settings: in vivo; in short: as §1
Cytochrome P450 3A4 = Cytochrome P450 3A4 (Homo sapiens, UniProt P08684); assay: Inhibition of CYP3A4; format: ADME
Sequence of Cytochrome P450 3A4 (P08684 whole entry): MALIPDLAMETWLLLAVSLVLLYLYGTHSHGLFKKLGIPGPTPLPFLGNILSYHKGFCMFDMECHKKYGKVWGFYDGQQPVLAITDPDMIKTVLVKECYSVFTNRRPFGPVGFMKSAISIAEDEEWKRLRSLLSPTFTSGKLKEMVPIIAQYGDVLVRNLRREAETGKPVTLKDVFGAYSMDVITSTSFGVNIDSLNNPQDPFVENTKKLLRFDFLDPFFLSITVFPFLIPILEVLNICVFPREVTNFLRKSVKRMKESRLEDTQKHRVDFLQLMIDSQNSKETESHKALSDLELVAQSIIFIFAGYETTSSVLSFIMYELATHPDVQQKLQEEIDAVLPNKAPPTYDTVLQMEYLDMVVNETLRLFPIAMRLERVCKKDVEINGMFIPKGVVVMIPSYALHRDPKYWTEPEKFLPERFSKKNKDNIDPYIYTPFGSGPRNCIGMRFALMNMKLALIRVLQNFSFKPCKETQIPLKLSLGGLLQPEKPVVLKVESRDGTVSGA

[6] = Solubility at pH 4; format: physicochemical; settings: buffer
Macaca fascicularis [7] = assay: Plasma clearance in monkey at 10 umol/kg, po; settings: cynomolgus monkey
Cytochrome P450 2C19 = Cytochrome P450 2C19 (Homo sapiens, UniProt P33261); assay: Inhibition of CYP2C19; format: ADME
Sequence of Cytochrome P450 2C19 (P33261 whole entry): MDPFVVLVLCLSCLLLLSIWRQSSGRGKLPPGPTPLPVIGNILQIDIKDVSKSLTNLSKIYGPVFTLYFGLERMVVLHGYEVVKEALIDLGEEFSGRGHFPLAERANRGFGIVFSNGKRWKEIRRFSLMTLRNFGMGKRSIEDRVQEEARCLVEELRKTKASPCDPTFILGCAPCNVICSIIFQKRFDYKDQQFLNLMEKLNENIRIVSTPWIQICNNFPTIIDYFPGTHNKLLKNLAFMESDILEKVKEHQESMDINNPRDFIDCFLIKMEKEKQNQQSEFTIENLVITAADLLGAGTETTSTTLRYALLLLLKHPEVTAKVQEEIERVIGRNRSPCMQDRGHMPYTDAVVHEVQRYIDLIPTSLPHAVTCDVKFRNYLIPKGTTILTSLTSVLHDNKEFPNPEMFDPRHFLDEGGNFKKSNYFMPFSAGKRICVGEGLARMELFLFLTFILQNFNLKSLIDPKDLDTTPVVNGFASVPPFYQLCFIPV

Cytochrome P450 2D6 = Cytochrome P450 2D6 (Homo sapiens, UniProt P10635); assay: Inhibition of CYP2D6; format: ADME
Sequence of Cytochrome P450 2D6 (P10635 whole entry): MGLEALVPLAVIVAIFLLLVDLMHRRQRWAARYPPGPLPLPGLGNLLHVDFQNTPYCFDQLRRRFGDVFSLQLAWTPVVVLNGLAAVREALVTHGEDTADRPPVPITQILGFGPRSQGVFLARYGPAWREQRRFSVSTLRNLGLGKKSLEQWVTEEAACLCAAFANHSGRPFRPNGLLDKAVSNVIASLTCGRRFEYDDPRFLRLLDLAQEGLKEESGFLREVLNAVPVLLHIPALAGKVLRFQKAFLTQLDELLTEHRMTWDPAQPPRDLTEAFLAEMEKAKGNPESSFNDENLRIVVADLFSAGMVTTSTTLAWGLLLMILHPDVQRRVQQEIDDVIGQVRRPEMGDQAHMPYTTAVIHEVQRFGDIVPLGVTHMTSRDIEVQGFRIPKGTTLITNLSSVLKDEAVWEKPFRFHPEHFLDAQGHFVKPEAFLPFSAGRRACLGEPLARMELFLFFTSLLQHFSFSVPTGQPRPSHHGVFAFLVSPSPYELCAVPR

[8] = Bioavailability in rat at 15 umol/kg, po; format: ADME, organism-based; settings: in vivo; in short: as §1
[9] = Plasma clearance in rat at 15 umol/kg, po; format: ADME, organism-based; in short: as §1
Canis familiaris [10] = assay: Increase in plasma growth hormone level in Beagle dog at 0.52 to 52.3 umol/kg, po; format: functional, organism-based; settings: Canis lupus familiaris
In short: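 Conscious beagle dogs given single oral doses of 0.52 to 52.3 µmol/kg, water as vehicle control; plasma GH followed over a 4 h time course.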

Salmonella typhimurium [11] = assay: Mutagenic effect on Salmonella Typhimurium TA98 by Ames test; format: toxicity, organism-based; settings: salmonella enterica subsp. enterica serovar typhimurium
Hepatocyte = assay: Toxicity in human hepatocytes upto 250 ug/mL; format: cell-based
In short: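 Human hepatocyte hepatotoxicity assay run at concentrations up to 250 µg/mL.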

[12] = Half life in rat at 15 umol/kg, po; format: ADME, organism-based; settings: in vivo; in short: as §1
Macaca fascicularis [13] = assay: Half life in monkey at 10 umol/kg, po; settings: cynomolgus monkey, in vivo
Rattus norvegicus = assay: Increase in plasma growth hormone level in iv dosed Wistar rat after 15 mins by radioimmunoassay; format: functional; settings: 0.25 h
In short: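 Anesthetized rats, groups of five, dosed iv in 10% ethanol, […] saline (v/v) vehicle at 10 mL/kg. Abdominal aorta blood sampled at 15 min; plasma rat GH measured by a modified radioimmunoassay kit.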

Canis familiaris [14] = assay: Plasma clearance in Beagle dog at 10 umol/kg, po; format: ADME, organism-based, Canis lupus familiaris; settings: in vivo; in short: as §1
Cytochrome P450 2C9 = Cytochrome P450 2C9 (Homo sapiens, UniProt P11712); assay: Inhibition of CYP2C9; format: ADME
Sequence of Cytochrome P450 2C9 (P11712 whole entry): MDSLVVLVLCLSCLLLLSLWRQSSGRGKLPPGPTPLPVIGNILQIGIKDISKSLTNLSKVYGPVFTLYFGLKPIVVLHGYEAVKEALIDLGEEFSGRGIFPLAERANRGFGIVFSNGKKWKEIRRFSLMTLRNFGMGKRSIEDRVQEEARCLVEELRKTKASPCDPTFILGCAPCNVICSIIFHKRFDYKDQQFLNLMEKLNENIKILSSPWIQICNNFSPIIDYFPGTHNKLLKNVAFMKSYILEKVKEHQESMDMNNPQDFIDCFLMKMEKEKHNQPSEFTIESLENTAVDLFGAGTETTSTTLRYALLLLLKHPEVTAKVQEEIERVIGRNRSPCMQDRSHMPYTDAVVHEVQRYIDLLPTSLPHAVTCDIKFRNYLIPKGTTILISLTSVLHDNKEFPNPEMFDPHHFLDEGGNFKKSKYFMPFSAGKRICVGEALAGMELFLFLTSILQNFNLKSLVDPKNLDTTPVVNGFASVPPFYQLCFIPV

[15] = Bioavailability in rat; format: ADME, organism-based; settings: in vivo

Question: With `CC(C)(N)C(=O)N[C@H](COCc1ccccc1)c1nnnn1CCOC(=O)NC[C@H]1CCCO1` as the compound, how does the EC50 [1] read?
Answer: 9.5 nM

Question: Which EC50 [1] does the source give for `CC(C)(N)C(=O)N[C@H](COCc1ccccc1)c1nnnn1CCOC(=O)N1CC[C@@H](O)C1` here?
Answer: 1 nM

Question: With `CC(C)(N)C(=O)N[C@H](COCc1ccccc1)c1nnnn1CCOC(=O)NCCCCCO` as the compound, how does the EC50 [1] read?
Answer: 14.6 nM

Question: With `CC(C)(N)C(=O)N[C@H](COCc1ccccc1)c1nnnn1CCOC(=O)NCCCO` as the compound, how does the EC50 [1] read?
Answer: 5.5 nM

Question: With `CC(C)(N)C(=O)N[C@H](COCc1ccccc1)c1nnnn1CCOC(=O)NCCCn1ccnc1` as the compound, how does the EC50 [1] read?
Answer: 45.3 nM

Question: For `CC(=O)NCCCCNC(=O)OCCn1nnnc1[C@@H](COCc1ccccc1)NC(=O)C(C)(C)N`, which EC50 [1] is on record?
Answer: 82.5 nM

Question: Which EC50 [1] does the source give for `CC(C)(N)C(=O)N[C@H](COCc1ccccc1)c1nnnn1CCOC(=O)NCCc1cccc(O)c1` here?
Answer: 7.9 nM

Question: For `CN(CCCCO)C(=O)OCCn1nnnc1[C@@H](COCc1ccccc1)NC(=O)C(C)(C)N`, which EC50 [1] is on record?
Answer: 3.8 nM

Question: Which half-life [2] does the source give for `CC(C)(N)C(=O)N[C@H](COCc1ccccc1)c1nnnn1CCOC(=O)NCCCCO` here?
Answer: 2.3 h

Question: And the EC50 [1]?
Answer: 1.9 nM

Question: And the bioavailability (Macaca fascicularis [3])?
Answer: 12%

Question: And the IC50 (Cytochrome P450 1A2)?
Answer: > 100000 nM

Question: And the Activity (Salmonella typhimurium [4])?
Answer: Non-toxic

Question: What about the bioavailability [5] of the same compound?
Answer: 40%

Question: And the IC50 (Cytochrome P450 3A4)?
Answer: > 100000 nM

Question: And the solubility [6]?
Answer: > 100 mg/mL

Question: And the CL/F (Macaca fascicularis [7])?
Answer: 37 mL/min/kg

Question: And the IC50 (Cytochrome P450 2C19)?
Answer: > 100000 nM

Question: What about the IC50 (Cytochrome P450 2D6) of the same compound?
Answer: > 100000 nM

Question: And the bioavailability [8]?
Answer: 9%

Question: What about the CL/F [9] of the same compound?
Answer: 213 mL/min/kg

Question: And the Activity (Canis familiaris [10])?
Answer: Active

Question: And the Activity (Salmonella typhimurium [11])?
Answer: Non-toxic

Question: What about the Activity (Hepatocyte) of the same compound?
Answer: Non-toxic

Question: What about the half-life [12] of the same compound?
Answer: 0.7 h

Question: And the half-life (Macaca fascicularis [13])?
Answer: 1.1 h

Question: What about the ED50 (Rattus norvegicus) of the same compound?
Answer: 0.08 µmol/kg

Question: What about the clearance (Canis familiaris [14]) of the same compound?
Answer: 21 mL/min/kg

Question: And the IC50 (Cytochrome P450 2C9)?
Answer: > 100000 nM

Question: For `CC(=O)N[C@@H]1CCN(C(=O)OCCn2nnnc2[C@@H](COCc2ccccc2)NC(=O)C(C)(C)N)C1`, which EC50 [1] is on record?
Answer: 3.3 nM

Question: What about the bioavailability [15] of the same compound?
Answer: < 5%

Question: With `CC1(O)CCN(C(=O)OCCn2nnnc2[C@@H](COCc2ccccc2)NC(=O)C(C)(C)N)C1` (stereo partly drawn) as the compound, how does the EC50 [1] read?
Answer: 10.1 nM

Question: Which EC50 [1] does the source give for `CC(C)(N)C(=O)N[C@H](COCc1ccccc1)c1nnnn1CCOC(=O)NCCO` here?
Answer: 3 nM
